Laboratory results as given in ChEMBL document CHEMBL1154591, “Synthesis and in vitro microbiological evaluation of novel 4-aryl-5-isopropoxycarbonyl-6-methyl-3,4-dihydropyrimidinones” (2010).
≈ marks a conversion by molar mass, not a printed value.

Assays:
Rhizopus = experiment: Antifungal activity against Rhizopus after 72 to 96 hrs by two fold serial dilution technique; type: functional
Method in brief: (§1)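 Twofold serial dilution in Sabouraud's dextrose broth. Compounds were taken up in DMSO as 1 mg/ml stocks, and 0.2 ml of stock was added to 1.8 ml of seeded broth for the first dilution, giving six dilutions. Seeded broth came from 24 h to 7-day Sabouraud's agar slant cultures, with a final inoculum of 1.1–1.5 × 10² cfu/ml. Tubes were incubated at 28 ± 1 °C for 72–96 h, and MIC was read visually. Broth-only and solvent controls were included.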

Mucor = experiment: Antifungal activity against Mucor after 72 to 96 hrs by two fold serial dilution technique; type: functional; method in brief: as §1
Salmonella typhi = experiment: Antibacterial activity against Salmonella typhi after 24 hrs by two fold serial dilution technique; type: functional, Salmonella enterica subsp. enterica serovar Typhi; conditions: Salmonella enterica
Method in brief: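 Twofold serial broth dilution in nutrient broth. Compounds dissolved in DMSO as 1 mg/ml stocks; 0.2 ml added to 1.8 ml seeded broth, then serially diluted to six dilutions. Inoculum from 24 h nutrient agar cultures, final 10⁵ cfu/ml, pH 7.4 ± 0.2. Incubated at 37 ± 1 °C; MIC read visually at 24 h. Seeded-broth and solvent controls; ciprofloxacin standard.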

Aspergillus flavus = experiment: Antifungal activity against Aspergillus flavus after 72 to 96 hrs by two fold serial dilution technique; type: functional; method in brief: as §1
Escherichia coli = experiment: Antibacterial activity against Escherichia coli after 24 hrs by two fold serial dilution technique; type: functional
Method in brief: (§2)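 Twofold serial broth dilution in nutrient broth. Compounds were taken up in DMSO as 1 mg/ml stocks, and 0.2 ml of stock was added to 1.8 ml of seeded broth for the first dilution, giving six dilutions in all. Seeded broth came from 24 h nutrient agar cultures, with a final inoculum of 10⁵ cfu/ml at pH 7.4 ± 0.2. Tubes were incubated at 37 ± 1 °C, and MIC was read visually after 24 h. Broth-only and solvent controls were included.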

Klebsiella pneumoniae = experiment: Antibacterial activity against Klebsiella pneumoniae after 24 hrs by two fold serial dilution technique; type: functional; method in brief: as §2
Pseudomonas aeruginosa = experiment: Antibacterial activity against Pseudomonas aeruginosa after 24 hrs by two fold serial dilution technique; type: functional; method in brief: as §2
Staphylococcus aureus = experiment: Antibacterial activity against Staphylococcus aureus after 24 hrs by two fold serial dilution technique; type: functional; method in brief: as §2
Candida albicans = experiment: Antifungal activity against Candida albicans after 72 to 96 hrs by two fold serial dilution technique; type: functional; method in brief: as §1

Structure (SMILES): CC1=C(C(=O)OC(C)C)C(c2ccccc2)NC(=S)N1 (stereo not drawn)
- MIC (Rhizopus): 100 µg/mL (≈ 344 µM)
- MIC (Mucor): 50 µg/mL (≈ 172 µM)
- MIC (Salmonella typhi): 100 µg/mL (≈ 344 µM)
- MIC (Aspergillus flavus): 100 µg/mL (≈ 344 µM)
- MIC (Escherichia coli): 200 µg/mL (≈ 689 µM)
- MIC (Klebsiella pneumoniae): 100 µg/mL (≈ 344 µM)
- MIC (Pseudomonas aeruginosa): 50 µg/mL (≈ 172 µM)
- MIC (Staphylococcus aureus): 50 µg/mL (≈ 172 µM)
- MIC (Candida albicans): 50 µg/mL (≈ 172 µM)

Structure (SMILES): CC1=C(C(=O)OC(C)C)C(c2ccccc2)NC(=O)N1 (stereo not drawn)
- MIC (Rhizopus): 200 µg/mL (≈ 729 µM)
- MIC (Mucor): 200 µg/mL (≈ 729 µM)
- MIC (Salmonella typhi): 200 µg/mL (≈ 729 µM)
- MIC (Escherichia coli): 200 µg/mL (≈ 729 µM)
- MIC (Klebsiella pneumoniae): 200 µg/mL (≈ 729 µM)
- MIC (Pseudomonas aeruginosa): 100 µg/mL (≈ 365 µM)
- MIC (Staphylococcus aureus): 200 µg/mL (≈ 729 µM)
- MIC (Candida albicans): 100 µg/mL (≈ 365 µM)

Structure (SMILES): COc1ccc(C2NC(=O)NC(C)=C2C(=O)OC(C)C)cc1 (stereo not drawn)
- MIC (Rhizopus): 50 µg/mL (≈ 164 µM)
- MIC (Mucor): 50 µg/mL (≈ 164 µM)
- MIC (Salmonella typhi): 50 µg/mL (≈ 164 µM)
- MIC (Aspergillus flavus): 100 µg/mL (≈ 329 µM)
- MIC (Escherichia coli): 100 µg/mL (≈ 329 µM)
- MIC (Klebsiella pneumoniae): 100 µg/mL (≈ 329 µM)
- MIC (Pseudomonas aeruginosa): 50 µg/mL (≈ 164 µM)
- MIC (Staphylococcus aureus): 50 µg/mL (≈ 164 µM)
- MIC (Candida albicans): 50 µg/mL (≈ 164 µM)

Structure (SMILES): CC1=C(C(=O)OC(C)C)C(c2ccc(C)cc2)NC(=O)N1 (stereo not drawn)
- MIC (Rhizopus): 50 µg/mL (≈ 173 µM)
- MIC (Mucor): 50 µg/mL (≈ 173 µM)
- MIC (Salmonella typhi): 100 µg/mL (≈ 347 µM)
- MIC (Aspergillus flavus): 200 µg/mL (≈ 694 µM)
- MIC (Escherichia coli): 100 µg/mL (≈ 347 µM)
- MIC (Klebsiella pneumoniae): 100 µg/mL (≈ 347 µM)
- MIC (Pseudomonas aeruginosa): 50 µg/mL (≈ 173 µM)
- MIC (Staphylococcus aureus): 100 µg/mL (≈ 347 µM)
- MIC (Candida albicans): 50 µg/mL (≈ 173 µM)

Structure (SMILES): CC1=C(C(=O)OC(C)C)C(c2ccc(F)cc2)NC(=O)N1 (stereo not drawn)
- MIC (Rhizopus): 12.5 µg/mL (≈ 42.8 µM)
- MIC (Mucor): 25 µg/mL (≈ 85.5 µM)
- MIC (Salmonella typhi): 12.5 µg/mL (≈ 42.8 µM)
- MIC (Aspergillus flavus): 25 µg/mL (≈ 85.5 µM)
- MIC (Escherichia coli): 25 µg/mL (≈ 85.5 µM)
- MIC (Klebsiella pneumoniae): 25 µg/mL (≈ 85.5 µM)
- MIC (Pseudomonas aeruginosa): 12.5 µg/mL (≈ 42.8 µM)
- MIC (Staphylococcus aureus): 12.5 µg/mL (≈ 42.8 µM)
- MIC (Candida albicans): 12.5 µg/mL (≈ 42.8 µM)

Structure (SMILES): CC1=C(C(=O)OC(C)C)C(c2ccc(Cl)cc2)NC(=O)N1 (stereo not drawn)
- MIC (Rhizopus): 25 µg/mL (≈ 81 µM)
- MIC (Mucor): 50 µg/mL (≈ 162 µM)
- MIC (Salmonella typhi): 25 µg/mL (≈ 81 µM)
- MIC (Aspergillus flavus): 100 µg/mL (≈ 324 µM)
- MIC (Escherichia coli): 50 µg/mL (≈ 162 µM)
- MIC (Klebsiella pneumoniae): 50 µg/mL (≈ 162 µM)
- MIC (Pseudomonas aeruginosa): 25 µg/mL (≈ 81 µM)
- MIC (Staphylococcus aureus): 25 µg/mL (≈ 81 µM)
- MIC (Candida albicans): 25 µg/mL (≈ 81 µM)

Structure (SMILES): CC1=C(C(=O)OC(C)C)C(c2ccc([N+](=O)[O-])cc2)NC(=O)N1 (stereo not drawn)
- MIC (Rhizopus): 12.5 µg/mL (≈ 39.1 µM)
- MIC (Mucor): 12.5 µg/mL (≈ 39.1 µM)
- MIC (Salmonella typhi): 12.5 µg/mL (≈ 39.1 µM)
- MIC (Aspergillus flavus): 25 µg/mL (≈ 78.3 µM)
- MIC (Escherichia coli): 12.5 µg/mL (≈ 39.1 µM)
- MIC (Klebsiella pneumoniae): 12.5 µg/mL (≈ 39.1 µM)
- MIC (Pseudomonas aeruginosa): 12.5 µg/mL (≈ 39.1 µM)
- MIC (Staphylococcus aureus): 12.5 µg/mL (≈ 39.1 µM)
- MIC (Candida albicans): 12.5 µg/mL (≈ 39.1 µM)

Structure (SMILES): CC1=C(C(=O)OC(C)C)C(c2ccccc2Cl)NC(=O)N1 (stereo not drawn)
- MIC (Rhizopus): 50 µg/mL (≈ 162 µM)
- MIC (Mucor): 50 µg/mL (≈ 162 µM)
- MIC (Salmonella typhi): 25 µg/mL (≈ 81 µM)
- MIC (Aspergillus flavus): 100 µg/mL (≈ 324 µM)
- MIC (Escherichia coli): 50 µg/mL (≈ 162 µM)
- MIC (Klebsiella pneumoniae): 50 µg/mL (≈ 162 µM)
- MIC (Pseudomonas aeruginosa): 25 µg/mL (≈ 81 µM)
- MIC (Staphylococcus aureus): 25 µg/mL (≈ 81 µM)
- MIC (Candida albicans): 25 µg/mL (≈ 81 µM)

Structure (SMILES): C[C@@H]1[C@H](O)[C@@H](C)/C=C/C=C/C=C/C=C/C=C/C=C/C=C/[C@H](O[C@@H]2O[C@H](C)[C@@H](O)[C@H](N)[C@@H]2O)C[C@@H]2O[C@](O)(C[C@@H](O)C[C@@H](O)[C@H](O)CC[C@@H](O)C[C@@H](O)CC(=O)O[C@H]1C)C[C@H](O)[C@H]2C(=O)O [AMPHOTERICIN B]
- MIC (Rhizopus): 25 µg/mL (≈ 27.1 µM)
- MIC (Mucor): 50 µg/mL (≈ 54.1 µM)
- MIC (Aspergillus flavus): 50 µg/mL (≈ 54.1 µM)
- MIC (Candida albicans): 25 µg/mL (≈ 27.1 µM)

Structure (SMILES): O=C(O)c1cn(C2CC2)c2cc(N3CCNCC3)c(F)cc2c1=O [CIPROFLOXACIN]
- MIC (Salmonella typhi): 50 µg/mL (≈ 151 µM)
- MIC (Escherichia coli): 25 µg/mL (≈ 75.4 µM)
- MIC (Klebsiella pneumoniae): 25 µg/mL (≈ 75.4 µM)
